This note sets out measurements from ChEMBL document CHEMBL2146466, “Evaluation of dimerization-inhibitory activities of cyclic peptides containing a β-hairpin loop sequence of the EGF receptor” (2012).

One may read the inhibition as the relative decrease from the control value, in per cent. As usually defined, the residual activity is what remains of the control signal, in per cent.

Active and inactive are the calls of the source. The calls are words filed in the database; no cut-off is given here. Where a SMILES comes first, the peptide text is derived from it.

The target of experiment [1] is Epidermal growth factor receptor (Homo sapiens) (UniProt P00533). The experiment can be described thus: Inhibition of human recombinant EGF receptor autophosphorylation expressed in A431 cells at 1 nM after 5 mins by immunoblotting analysis. Format: cell-based. The note with it: A-431. Put shortly: (§1)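 A431 cells were seeded at 1×10^4/well, grown 4 days, then starved 24 h in serum-free medium with 1 mg/mL BSA. Cells were given peptide or PBS for 1 h at 37 °C, then 100 ng/mL human EGF for 5 min. Lysates in NP-40 buffer were diluted to 500 µg/mL protein and run on SDS-PAGE. Blots were probed with anti-EGFR pY1068, then stripped and re-probed for total EGFR. Mean of two independent experiments in duplicate.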

For experiment [2] the target is unchanged. The experiment can be described thus: Inhibition of human recombinant EGF receptor autophosphorylation expressed in A431 cells at 10 uM after 5 mins by immunoblotting analysis. Format: cell-based. The note with it: A-431. Put shortly: as §1
In a further experiment the test system is A-431. The experiment can be described thus: Antiproliferative activity against human A431 cells at 10 uM after 3 days by WST-8 assay. Format: functional. The note with it: A-431, 72 h. In short, it runs like this: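 A431 cells in DMEM with 10% FBS were seeded at 5×10^3 cells/well and grown 24 h at 37 °C, 5% CO₂. Peptide at 10 µM, or distilled water as the 100% growth control, was added and cells were re-incubated 24 h for three consecutive days. WST-8 was then added for 90 min and absorbance read at 450 nm (reference 655 nm). Six replicate wells, three independent repeats; mean ± SD.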
(In general: Formazan colour is commonly taken as a measure of viable cells.)

Experiment [3] deals with Epidermal growth factor receptor (Homo sapiens) (UniProt P00533). The experiment can be described thus: Human recombinant EGF receptor dimer amount expressed in A431 cells at 10 uM after 10 mins by immunoblotting analysis relative to control. The note with it: A-431.
The target is the same in experiment [4]. As to the kind of experiment: Inhibition of human recombinant EGF receptor dimerization expressed in A431 cells at 10 uM after 10 mins by immunoblotting analysis relative to CYNPTTYQMC
It is filed as cell-based. The note with it: A-431.

For experiment [5] the target is unchanged. The experiment can be described thus: Inhibition of human recombinant EGF receptor dimerization expressed in A431 cells at 10 uM after 10 mins by immunoblotting analysis relative to control. Format: cell-based. The note with it: A-431. In short, it runs like this:
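Confluent A431 cells were solubilized in 20 mM HEPES pH 7.4 with 1% Triton X-100, 10% glycerol, 1 mM EGTA and 1 mM PMSF, and the extract was spun at 250,000×g. Supernatant at 2 µg/µL protein was pre-treated 60 min with 10 µM peptide, then given 0.21 µM human EGF for 10 min. Cross-linking was with 1 mM BS³ for 10 min, quenched with glycine. Dimer and monomer were resolved by SDS-PAGE and anti-EGFR immunoblot, with ECL quantification. Dimer without peptide was set to 1.0; mean ± SD of at least three experiments in duplicate.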
A general note: Immunoblotting shows a protein as a band on a membrane.

Sequence of Epidermal growth factor receptor (Homo sapiens) (P00533 whole entry): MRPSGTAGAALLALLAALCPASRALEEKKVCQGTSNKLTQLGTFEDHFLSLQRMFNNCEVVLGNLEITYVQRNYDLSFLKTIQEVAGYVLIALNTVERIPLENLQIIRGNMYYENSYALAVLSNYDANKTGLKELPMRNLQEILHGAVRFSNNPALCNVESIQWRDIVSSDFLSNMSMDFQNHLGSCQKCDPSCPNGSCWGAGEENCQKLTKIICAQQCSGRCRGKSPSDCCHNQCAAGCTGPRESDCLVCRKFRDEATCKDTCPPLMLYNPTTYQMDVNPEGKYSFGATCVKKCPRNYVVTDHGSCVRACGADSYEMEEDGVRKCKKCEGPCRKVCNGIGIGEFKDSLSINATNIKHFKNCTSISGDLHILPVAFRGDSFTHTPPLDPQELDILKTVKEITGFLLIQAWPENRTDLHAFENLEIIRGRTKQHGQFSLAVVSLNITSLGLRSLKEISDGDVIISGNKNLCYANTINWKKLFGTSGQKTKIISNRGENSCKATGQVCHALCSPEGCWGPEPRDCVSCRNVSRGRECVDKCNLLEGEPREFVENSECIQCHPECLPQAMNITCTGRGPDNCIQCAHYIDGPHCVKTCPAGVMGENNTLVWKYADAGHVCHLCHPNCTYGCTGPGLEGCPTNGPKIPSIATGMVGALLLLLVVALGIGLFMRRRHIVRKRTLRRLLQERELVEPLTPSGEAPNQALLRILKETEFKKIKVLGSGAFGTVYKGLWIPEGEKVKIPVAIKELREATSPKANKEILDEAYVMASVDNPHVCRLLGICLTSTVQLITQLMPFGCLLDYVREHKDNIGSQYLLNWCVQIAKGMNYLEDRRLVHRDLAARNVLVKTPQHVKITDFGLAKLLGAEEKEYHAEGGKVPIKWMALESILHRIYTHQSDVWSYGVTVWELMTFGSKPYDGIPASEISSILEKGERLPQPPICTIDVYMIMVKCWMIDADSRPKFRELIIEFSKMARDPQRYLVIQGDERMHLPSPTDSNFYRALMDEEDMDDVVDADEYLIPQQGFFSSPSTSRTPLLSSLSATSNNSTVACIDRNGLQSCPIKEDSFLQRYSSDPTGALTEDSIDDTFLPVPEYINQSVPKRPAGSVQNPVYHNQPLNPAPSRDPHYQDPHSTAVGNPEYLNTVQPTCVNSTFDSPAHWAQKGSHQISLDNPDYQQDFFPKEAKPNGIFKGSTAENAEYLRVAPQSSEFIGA

For `CSCC[C@H]1NC(=O)[C@H](N)CSSC[C@H](C(=O)O)NC(=O)[C@@H](Cc2ccc(O)cc2)NC(=O)[C@@H](CC(N)=O)NC(=O)[C@H]2CCCN2C(=O)[C@@H]([C@H](C)O)NC(=O)[C@@H]([C@H](C)O)NC(=O)[C@@H](Cc2ccc(O)cc2)NC(=O)[C@@H](CCC(N)=O)NC1=O`, the inhibition in experiment [1] came out at 45%; in experiment [2] it was 70%. This compound came in with a cell proliferation (% of vehicle) at 10 µM with A-431 of 81%. In experiment [3], the residual activity was 68%.

Regarding `CSCC[C@@H]1NC(=O)[C@H](CCC(N)=O)NC(=O)[C@H](Cc2ccc(O)cc2)NC(=O)[C@H]([C@@H](C)O)NC(=O)[C@H]([C@@H](C)O)NC(=O)[C@@H]2CCCN2C(=O)[C@H](CC(N)=O)NC(=O)[C@H](Cc2ccc(O)cc2)NC(=O)[C@@H](N)CSSC[C@@H](C(=O)O)NC1=O`, in experiment [2], the inhibition entry was “Active”. Further, the cell proliferation (% of vehicle) at 10 µM in the experiment on A-431 was 84%. Moreover, the residual activity in experiment [3] is 69%.

With `CSCC[C@@H]1NC(=O)[C@H](CCC(N)=O)NC(=O)[C@H](Cc2ccc(O)cc2)NC(=O)[C@@H]2CSSC[C@H](NC(=O)[C@H](Cc3ccc(O)cc3)NC(=O)[C@@H](N)CSSC[C@@H](C(=O)O)NC1=O)C(=O)N1CCC[C@H]1C(=O)N[C@@H]([C@@H](C)O)C(=O)N2` (HELM PEPTIDE1{C.Y.C.P.T.C.Y.Q.M.C}$PEPTIDE1,PEPTIDE1,1:R3-10:R3|PEPTIDE1,PEPTIDE1,3:R3-6:R3$$$V2.0), the inhibition in experiment [4] is 65%. The residual activity in experiment [3] turned out to be 83%.

Regarding `CSCC[C@@H]1NC(=O)[C@H](CCC(N)=O)NC(=O)[C@H](Cc2ccc(O)cc2)NC(=O)[C@H]([C@@H](C)O)NC(=O)[C@H]([C@@H](C)O)NC(=O)[C@@H]2CCCN2C(=O)[C@H](CC(N)=O)NC(=O)[C@H](Cc2ccc(O)cc2)NC(=O)[C@@H](NC(=O)[C@H](CCSC)NC(=O)[C@@H](N)CC(C)C)CSSC[C@@H](C(=O)O)NC1=O` (HELM PEPTIDE1{L.M.C.Y.N.P.T.T.Y.Q.M.C}$PEPTIDE1,PEPTIDE1,3:R3-12:R3$$$V2.0), the inhibition entry in experiment [5] was “Active”.

Consider `CSCC[C@H](NC(=O)[C@H](CCC(N)=O)NC(=O)[C@H](Cc1ccc(O)cc1)NC(=O)[C@@H]1CSSC[C@H](NC(=O)[C@H](Cc2ccc(O)cc2)NC(=O)[C@@H](N)CC(C)C)C(=O)N2CCC[C@H]2C(=O)N[C@@H]([C@@H](C)O)C(=O)N1)C(=O)N[C@@H](CC(=O)O)C(=O)O` (HELM PEPTIDE1{L.Y.C.P.T.C.Y.Q.M.D}$PEPTIDE1,PEPTIDE1,3:R3-6:R3$$$V2.0), for which the inhibition in experiment [4] is 32%. In experiment [3], the residual activity was determined as 90%.

With `CSCC[C@@H]1NC(=O)[C@H](CCC(N)=O)NC(=O)[C@H](Cc2ccc(O)cc2)NC(=O)[C@H]([C@@H](C)O)NC(=O)[C@H]([C@@H](C)O)NC(=O)[C@@H]2CCCN2C(=O)[C@H](CC(N)=O)NC(=O)[C@H](Cc2ccc(O)cc2)NC(=O)[C@@H](NC(=O)[C@H](CCSC)NC(=O)[C@H](CC(C)C)NC(=O)[C@@H]2CCCN2)CSSC[C@@H](C(=O)O)NC1=O` (HELM PEPTIDE1{P.L.M.C.Y.N.P.T.T.Y.Q.M.C}$PEPTIDE1,PEPTIDE1,4:R3-13:R3$$$V2.0), in experiment [5], the inhibition entry is “Active”.

For the compound H-LVYNKLTFQLEPNPHTK-OH, the cell proliferation (% of vehicle) at 10 µM in the experiment with A-431 turned out to be 95%.
